Shown are actives, neighbours in structure and some others; about 3.6% of the full set was active somewhere.
GRIN3A LBD mod: modulates the human NR3A ligand-binding domain | Tm shift relative to glycine control, % at 25 µM | AID 1259313 | NR3A LBD differential scanning fluorimetry, Tm shift; 0% = protein alone, 100% = glycine-bound protein | hit rate 2.5% among 340,000;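 active means melting temperature shift of at least 10% of the positive control shift, at one fixed dose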
NadD block: inhibitors of Staphylococcus aureus NadD | purified NadD enzyme, colorimetric absorbance read-out | inhibition, % at 20 µM | hit rate 0.78% among 360,000; in the data active means inhibition above about 26%
UCH37 inh: blocks the human deubiquitinase UCH37 | Q9Y5K5 | purified proteasome/UCH37, Ub-AMC cleavage fluorescence | inhibition, % (no concentration beside the values) | hit rate 0.33% among 330,000 | AID 588478;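 active means mean inhibition over replicate wells above about 20%, limit read from the data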;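 further: 0% = compound-free wells with enzyme and 100% = wells lacking proteasome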
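Material: Human UCH37 enzyme supplied as purified proteasome complex | Schedule: 30 min compound-proteasome preincubation then 25 min substrate reaction, room temperature | Detection: AMC fluorescence from Ub-AMC cleavage, excitation 355 nm, emission 460 nm | Benchmarks: Wells without proteasome as full block, compound-free enzyme plus substrate as uninhibited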
SENP1 inh: inhibitors of human SENP1 SUMO protease catalytic domain. recombinant SENP1 catalytic domain, CyPet-SUMO1-YPet FRET cleavage. inhibition, % at 10 µM. hit rate 0.21% among 360,000;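 active means inhibition at least 30% at 10 µM, raw YFP signal under a set limit, fluorescence ratio 0.5 to 1.5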;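 further: 0% = enzyme with DMSO and 100% = no enzyme wells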
Target sequence (Q9P0U3 419-644 limits assumed): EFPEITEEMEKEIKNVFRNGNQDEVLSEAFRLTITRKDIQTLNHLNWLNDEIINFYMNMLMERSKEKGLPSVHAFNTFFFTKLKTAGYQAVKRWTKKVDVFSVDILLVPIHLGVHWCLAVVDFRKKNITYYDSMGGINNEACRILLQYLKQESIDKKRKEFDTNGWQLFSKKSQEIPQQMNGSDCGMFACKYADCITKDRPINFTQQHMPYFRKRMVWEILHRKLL
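Compound: 10 µM single point, 0.5% DMSO; Test system: hSENP1 catalytic domain, recombinant; Timing: 50 min reaction at room temperature; Technique: FRET, CFP and YFP emission; Control set: no-enzyme wells low, DMSO-plus-enzyme wells high control.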
ATG4B inh: ATG4B (human) cysteine protease inhibition; Q9Y4P1; ATG4B cleavage of LC3-PLA2, NBD-HPC fluorescence, 1 h; inhibition, % at 8.33 µM; hit rate 0.51% among 340,000; AID 504462; in the data active means inhibition above about 40%
Target sequence (Q9Y4P1 whole entry, looked up): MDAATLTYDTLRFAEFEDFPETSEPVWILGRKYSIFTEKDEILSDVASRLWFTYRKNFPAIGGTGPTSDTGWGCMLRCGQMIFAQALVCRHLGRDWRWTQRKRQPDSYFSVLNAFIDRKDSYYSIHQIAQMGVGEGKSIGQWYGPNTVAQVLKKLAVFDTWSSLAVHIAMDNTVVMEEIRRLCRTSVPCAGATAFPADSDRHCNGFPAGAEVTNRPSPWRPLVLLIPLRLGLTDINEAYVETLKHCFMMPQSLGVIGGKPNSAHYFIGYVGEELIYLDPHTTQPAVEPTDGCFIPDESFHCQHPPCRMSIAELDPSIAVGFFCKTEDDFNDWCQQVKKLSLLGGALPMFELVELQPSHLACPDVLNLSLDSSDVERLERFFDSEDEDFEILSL
SENP1 inh conf: SENP1 (human) inhibition, single concentration confirmation | shares compounds with SENP1 inh | recombinant SENP1, CyPet-SUMO1-YPet FRET cleavage | inhibition, % at 10 µM | hit rate 34% among 520 | AID 651678; in the data active means inhibition mostly above about 35%, no sharp cut-off; inactive means mostly below about 32%;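 further: 0% = enzyme with DMSO and 100% = no enzyme control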
SENP1 kin conf: SENP1 (human) inhibition, kinetic confirmation; inhibition, % at 10 µM; shares compounds with SENP1 inh; hit rate 26% among 520; recombinant SENP1, CyPet-SUMO1-YPet FRET kinetic cleavage; AID 651690; in the data active means inhibition mostly above about 32%, no sharp cut-off; inactive means mostly below about 29%;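 further: 0% = DMSO with enzyme and 100% = no enzyme substrate only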
* = called active by the depositor; x = no result given; ! = not confirmed by another sample.

SMILES	GRIN3A LBD mod	NadD block	UCH37 inh	SENP1 inh	ATG4B inh	SENP1 inh conf	SENP1 kin conf
Cc1nc2ccc(NS(=O)(=O)c3ccccc3F)cc2s1	-1	1	-1	55*	-6	30	38*
CCN(CC(=O)Nc1ccc(NC(C)=O)cc1)C(=O)CSc1ncnc2sc(C)c(C)c12	0	5	4	41*	-1	89*	68*
Cc1ccc2n(n1)c(=O)c(Cc1ccccc1)c([O-])[n+]2-c1ccccc1	-2	6	2	35*	-3	53*	35*
Cc1cccc(N=Cc2c(O)cc(C)oc2=O)n1	x	x	-3	x	x	x	x
CCOC(=O)C1CCCN(C2=NC(=O)/C(=C/c3ccc(O)c(OC)c3)S2)C1 (configuration not stated)	0	4	4	69*	-9	110*	66*
Cc1ccc(C=NN(C)C2=NS(=O)(=O)c3ccccc32)o1	x	x	-86	x	x	x	x
CC1=C(C#N)C2C(C1=NO)C2(C)C (configuration not stated)	x	x	1	x	x	x	x
COc1cccc(NC(=O)Nc2ccccc2Br)c1	1	-5	1	2	-7	x	x
Clc1ccccc1N=Nc1ccccn1	13*	4	x	58*	2	11	13
O=C1NC(=S)N/C1=C/c1cccc([N+](=O)[O-])c1O	-8	-1	x	40*	-4	28	15
CCC(=Nc1ccc(N)cc1)C1=C(O)C(C(=O)OC)C(C)(C)CC1=O (configuration not stated)	6	-2	5	54*	0	1	-3
O=C(Nc1cc2c(cc1Cl)-c1ccc([N+](=O)[O-])cc1C2=NO)C(F)(F)F	3	16	x	85*	-1	57*	36*
C/C(=N\NC(=O)c1ccc(O)cc1)c1ccc2c(c1)Nc1ccccc1S2	21*	9	x	70*	-1	86*	56*
C=CCOc1c(Br)cc(/C=C2/NC(=S)N(C(C)=O)C2=O)cc1OC	0	1	2	55*	-2	40*	57*
Cn1c(N=Cc2cc(Cl)ccc2O)nc2ccccc21	x	x	-2	x	x	x	x
O=[N+]([O-])c1cccc(/C=C/c2nc(C=Nc3ccccc3)c(O)o2)c1	11*	0	8	33*	4	17	18
C=CCn1c(=C(C#N)C(=O)NCC2CCCO2)sc(=Cc2ccccn2)c1=O (configuration not stated)	x	x	-4	x	x	x	x
O=C(NN1C(=O)C2C(c3ccccc3)C=CC(c3ccccc3)C2C1=O)c1cccc(Br)c1 (configuration not stated)	20*	10	4	40*	6	11	12
COc1ccc(C(=O)C(C)[n+]2ccc(C)c3ccccc32)cc1[N+](=O)[O-] (configuration not stated)	2	-3	3	78*	1	6	8
O=C(C=NNC(=O)c1ccc(Cl)cc1Cl)c1ccccc1	x	x	1	x	x	x	x
Cn1cc(C2CC(c3ccccc3)=NN2C(=O)c2ccccc2)c2ccccc21 (configuration not stated)	-1	3	4	-13	-5	x	x
Cc1c(C#N)c(O)[nH]c(=O)c1N=Nc1ccc(Br)cc1C(=O)O	x	0	x	38*	6	57*	34*
Cn1c(/C(C#N)=C(\O)c2ccc([N+](=O)[O-])s2)nc2ccccc21	-1	1	3	46*	-11	11	12
COC(=O)/C=C1\S/C(=N/NC(=O)c2ccc(OC)cc2)NC1=O	-1	-1	13	54*	-3	7	8
COc1ccc(N=Nc2nc3cc(Br)c(Br)cc3n2C)c(OC)c1	-11	0	6	61*	-26	32	44*
SMILES	GRIN3A LBD mod	NadD block	UCH37 inh	SENP1 inh	ATG4B inh	SENP1 inh conf	SENP1 kin conf
Cc1ccsc1C=NNC(=O)CNC(=O)c1ccccc1	x	x	4	x	x	x	x
COc1ccc(C=NNC(=O)CON=C(C)c2cccs2)cc1	x	x	0	x	x	x	x
O=C(NCC1CCCO1)c1sc(=S)n2c1[nH]c(=O)c1ccc(C(=O)N3CCCCC3)cc12 (configuration not stated)	-6	2	13	31*	16	42*	19
C=CCc1c(C)nc(-c2ccccc2)nc1Nc1ccccc1O	2	-3	-1	47*	-4	15	11
CN(C)S(=O)(=O)c1ccc(C(=O)NCC(=O)NN=Cc2ccccc2Cl)cc1	x	x	1	x	x	x	x
CC1Nc2ccc(C(=O)NC3CCCCC3)cc2NC1=O (configuration not stated)	0	4	-36	41*	-3	17	16
Cc1onc(-c2ccccc2)c1C(=O)NN=Cc1ccc(O)c([N+](=O)[O-])c1	x	x	15	x	x	x	x
Cn1c(=O)c2[nH]c(-c3ccccc3)c(O)c2n(C)c1=O	12*	-2	-4	60*	-3	56*	54*
CN1CCN(c2ccc([N+](=O)[O-])cc2C=NNC(=O)c2cccc([N+](=O)[O-])c2)CC1	x	x	1	x	x	x	x
COc1cc(/C=C2\SC(=S)N(CC(=O)O)C2=O)ccc1OC(=O)c1ccco1	-1	4	11	39*	2	83*	63*
Cc1cccc2cc(C=NNC(=O)[C@H]3C[C@@H]3c3ccccc3)c(Cl)nc12	x	x	-12	x	x	x	x
CN1CCN(N=Cc2ccc(Cl)c(Cl)c2)CC1	x	x	3	x	x	x	x
O=C(NN1C(=O)C2C(c3ccccc3)C=CC(c3ccccc3)C2C1=O)c1ccccc1 (configuration not stated)	9	-6	4	41*	20	6	6
COc1ccc(-c2csc(NC(=S)NC(=O)c3cc4ccccc4o3)n2)cc1Br	3	21	x	1	-8	x	x
CCOC(=O)CSc1nc2cc(C)ccc2cc1C#N	1	-6	2	55*	7	5	15
COc1cccc(Cn2c(=O)sc3ccccc3c2=O)c1	0	-9	2	1	-2	x	x
O=C(CSc1ccc(-c2ccccc2)nn1)N1CCN(c2ccccc2)CC1	1	2	-1	4	-3	x	x
COc1ccccc1NC(=O)CC1S/C(=N/N=C2CCCc3ccccc32)NC1=O (configuration not stated)	x	x	4	x	x	x	x
CC(=NNC(=O)c1nnn(-c2nonc2N)c1-c1ccccc1)c1ccc2c(c1)OCO2	x	x	-99	x	x	x	x
COc1cc(C=NNC(=O)CSc2n[nH]c(=O)[nH]c2=O)cc(OC)c1O	x	x	3	x	x	x	x
CCCC(=O)Nc1ccc(Br)cn1	0	4	-2	2	4	x	x
O=C1CSC(=S)N1N=C/C=C/c1ccccc1	x	x	12	x	x	x	x
Clc1cccc(Cl)c1C[n+]1ccc2ccccc2c1	0	2	-7	68*	-8	7	13
COc1cccc(NC(=O)NC2CC(=O)N(c3ccc4c(c3)OCCO4)C2)c1 (configuration not stated)	-1	-6	2	1	-9	x	x
CCOc1ccc(NC(=O)c2ccc(Br)o2)c([N+](=O)[O-])c1	-1	2	2	32*	-8	-3	-10

Compound activity deposited in PubChem BioAssay by several laboratories.
